{"data": "Measurements from different studies", "target": "Tyrosine-protein kinase ABL2 (ABL2, Homo sapiens, UniProt P42684)"}
{"SMILES": "CO[C@@H](C)c1c(Nc2ccc([C@H](N(C)C(=O)C3CCS(=O)(=O)CC3)C(F)(F)F)cc2)cnc2cc(Cl)nn12", "effect on": "cell-free assay", "method": "competition with immobilised ligand", "tested at": "1 µM", "remaining binding [%]": 85}
{"SMILES": "O=C(Nc1c[nH]nc1C(=O)NC1CCNCC1)c1cc(F)cc(F)c1", "effect on": "binding", "method": "competition with immobilised ligand", "tested at": "1 µM", "remaining binding [%]": 100}
{"SMILES": "Cc1c(-c2ccccc2)oc2c(C(=O)OCCN3CCCCC3)cccc2c1=O", "effect on": "cell-free assay", "method": "competition with immobilised ligand", "tested at": "10 µM", "remaining binding [%]": 94}
{"SMILES": "CN(C)c1nccc(-c2cnc3ncccn23)n1", "effect on": "binding", "tested at": "1 µM", "remaining binding [%]": 99}
{"SMILES": "COc1cc2ncnc(Nc3ccc(F)c(Cl)c3)c2cc1OCCCN1CCOCC1", "effect on": "cell-free assay", "method": "competition with immobilised ligand", "tested at": "10 µM", "remaining binding [%]": 83}
{"SMILES": "O=C(NCCCC1CCCCC1)c1ccc(CNC(=O)c2cnn(-c3ccccc3)c2C(F)(F)F)cc1", "effect on": "cell-free assay", "method": "competition with immobilised ligand", "tested at": "0.1 µM", "remaining binding [%]": 87}
{"SMILES": "COc1ccnn2ncc(-c3ccnc(N(C)C)n3)c12", "effect on": "binding", "tested at": "1 µM", "remaining binding [%]": 86}
{"SMILES": "Nc1ncc2c(n1)-c1c([nH]c3ccc(C#CC4CC4)cc13)CCCC2", "effect on": "binding", "method": "competition with immobilised ligand", "tested at": "1 µM", "remaining binding [%]": 86}
{"SMILES": "c1cnn2ncc(-c3ccnc(N4CCC45COC5)n3)c2c1", "effect on": "binding", "tested at": "1 µM", "remaining binding [%]": 87}
{"SMILES": "CCN(CC)Cc1cc(Nc2ccnc3cc(Cl)ccc23)ccc1O", "effect on": "cell-free assay", "method": "competition with immobilised ligand", "tested at": "0.1 µM", "remaining binding [%]": 97}
{"SMILES": "O=C(Nc1cccnn1)N1CC(C/C=C/c2cncc(Oc3ccc(C(F)(F)F)cn3)n2)C1", "effect on": "cell-free assay", "method": "competition with immobilised ligand", "tested at": "1 µM", "remaining binding [%]": 100}
{"SMILES": "FC(F)(F)Oc1cccc(-c2cnc3ccc(-c4ccncc4)nn23)c1", "effect on": "cell-free assay", "method": "competition with immobilised ligand", "tested at": "5 µM", "remaining binding [%]": 76}
{"SMILES": "CNC(=O)c1cc(Oc2ccc(NC(=O)Nc3ccc(Cl)c(C(F)(F)F)c3)cc2)ccn1", "effect on": "cell-free assay", "method": "competition with immobilised ligand", "tested at": "0.1 µM", "remaining binding [%]": 97}
{"SMILES": "CNC(=O)Nc1ccc2c(c1)[C@@]1(CC2)OC(=O)N(CC(=O)N(Cc2ccc(F)cc2)[C@@H](C)C(F)(F)F)C1=O", "effect on": "cell-free assay", "method": "competition with immobilised ligand", "tested at": "1 µM", "remaining binding [%]": 84}
{"SMILES": "COC(=O)Nc1nc2cc(C(=O)c3ccccc3)ccc2[nH]1", "effect on": "cell-free assay", "method": "competition with immobilised ligand", "tested at": "0.1 µM", "remaining binding [%]": 100}
{"SMILES": "COc1cccc(CNC(=O)c2nc3scc(COCc4ccc(C(=O)O)cc4)c3c(=O)[nH]2)c1", "effect on": "cell-free assay", "method": "competition with immobilised ligand", "tested at": "1 µM", "remaining binding [%]": 82.2}
{"SMILES": "CN1CC[C@H](c2c(O)cc(O)c3c(=O)cc(-c4ccccc4Cl)oc23)[C@H](O)C1", "effect on": "cell-free assay", "method": "competition with immobilised ligand", "tested at": "0.1 µM", "remaining binding [%]": 100}
{"SMILES": "O=C(NCc1ncc(C(F)(F)F)cc1Cl)c1ccc2c(c1)C1(CCS(=O)(=O)CC1)[C@@H](C1CC1)N2S(=O)(=O)c1ccc(F)cc1", "effect on": "cell-free assay", "method": "competition with immobilised ligand", "tested at": "1 µM", "remaining binding [%]": 100}
{"SMILES": "CCN1CCN(Cc2ccc(C(=O)Nc3ccc(C)c(Oc4ccc5c(c4)CC(=O)N5)c3)cc2C(F)(F)F)CC1", "effect on": "binding", "method": "competition with immobilised ligand", "tested at": "1 µM", "remaining binding [%]": 20}
{"SMILES": "Cc1cnc(Nc2ccc(C(=O)N3CCC(N4CCCC4)CC3)cc2)nc1-c1cc2ccccc2s1", "effect on": "binding", "method": "competition with immobilised ligand", "tested at": "1 µM", "remaining binding [%]": 43}
{"SMILES": "CS(=O)(=O)CCNCc1ccc(-c2ccc3ncnc(Nc4ccc(OCc5cccc(F)c5)c(Cl)c4)c3c2)o1", "effect on": "cell-free assay", "method": "competition with immobilised ligand", "tested at": "0.1 µM", "remaining binding [%]": 99}
{"SMILES": "COc1cnc(Nc2cccc(S(N)(=O)=O)c2)nc1N1CCN(c2ccccc2)CC1", "effect on": "binding", "method": "competition with immobilised ligand", "tested at": "1 µM", "remaining binding [%]": 98}
{"SMILES": "C[C@@H](c1cccc(C#N)c1)n1cc(Cl)cc(C(N)=O)c1=N", "effect on": "cell-free assay", "method": "competition with immobilised ligand", "tested at": "1 µM", "remaining binding [%]": 84}
{"SMILES": "CN(c1nccc(-c2cnn3ncccc23)n1)C1CC1", "effect on": "binding", "tested at": "1 µM", "remaining binding [%]": 99}
{"SMILES": "CCN(CC)CCNC(=O)c1c(C)[nH]c(/C=C2\\C(=O)Nc3ccc(F)cc32)c1C", "effect on": "cell-free assay", "method": "competition with immobilised ligand", "tested at": "10 µM", "remaining binding [%]": 51}
{"SMILES": "Cc1cnn2ncc(-c3ccnc(N(C)C)n3)c2c1", "effect on": "binding", "tested at": "1 µM", "remaining binding [%]": 100}
{"SMILES": "O=C(NCCCN1CCOCC1)c1ccc(Nc2nccc(-c3cc4ccccc4s3)n2)cc1", "effect on": "binding", "method": "competition with immobilised ligand", "tested at": "1 µM", "remaining binding [%]": 85}
{"SMILES": "Cc1nc(Cc2cccc(C(F)(F)F)c2)sc1-c1ccc(C(N)=O)nc1", "effect on": "cell-free assay", "method": "competition with immobilised ligand", "tested at": "1 µM", "remaining binding [%]": 100}
{"SMILES": "O=C(c1ccc(Nc2ncc(Cl)c(-c3ccc(Cl)s3)n2)cc1)N1CCC(N2CCCC2)CC1", "effect on": "binding", "method": "competition with immobilised ligand", "tested at": "1 µM", "remaining binding [%]": 56}
{"SMILES": "C[C@@H]1CCN(c2nccc(-c3cnn4ncccc34)n2)C1", "effect on": "binding", "tested at": "1 µM", "remaining binding [%]": 76}
